# Screening data deposited in PubChem by several laboratories.
# FLuc inhib CS: inhibits firefly luciferase, flagging false hits in luciferase inhibition screens. ATPLite firefly luciferase biochemical luminescence, 10 min. inhibition, % at 10 µM. 1.5% of 200,000 active;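 active means inhibition above about 50% when tested at 10 µM, limit read from the data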
# Target sequence (P08659 whole entry, looked up): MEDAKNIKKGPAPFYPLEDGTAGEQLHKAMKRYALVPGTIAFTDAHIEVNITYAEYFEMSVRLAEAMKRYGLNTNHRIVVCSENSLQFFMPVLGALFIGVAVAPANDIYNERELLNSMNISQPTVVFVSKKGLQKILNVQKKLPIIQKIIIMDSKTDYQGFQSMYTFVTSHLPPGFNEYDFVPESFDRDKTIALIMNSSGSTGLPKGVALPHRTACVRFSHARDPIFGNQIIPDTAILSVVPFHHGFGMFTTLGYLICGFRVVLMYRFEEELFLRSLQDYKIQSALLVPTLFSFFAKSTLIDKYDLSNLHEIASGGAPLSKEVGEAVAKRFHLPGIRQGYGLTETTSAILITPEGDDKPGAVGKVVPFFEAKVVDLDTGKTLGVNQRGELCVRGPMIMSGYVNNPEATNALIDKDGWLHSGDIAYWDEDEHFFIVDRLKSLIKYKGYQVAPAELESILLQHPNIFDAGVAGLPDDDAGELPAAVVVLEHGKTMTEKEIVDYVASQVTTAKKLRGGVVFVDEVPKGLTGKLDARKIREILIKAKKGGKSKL
# PPC-1+TRAIL kill: compounds killing PPC-1 cancer cells with TRAIL present (potentiator screen, no TRAIL-free arm). PPC-1 cells + TRAIL, ATPLite viability luminescence. cell killing (% activity), % at 4 µM or 5 µM. 0.41% of 220,000 active. AID 1443;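 active means cell killing above 50% in the first pass at 4 µM, then a duplicate retest at 5 µM averaging 50% or more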;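 further: plate controls were cells with TRAIL plus DMSO for no effect and medium-only wells lacking cells for full effect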
# APP 5'UTR act: activates APP 5'UTR luciferase reporter; 1% of 190,000 active; SH-SY5Y APP 5'UTR luciferase reporter, luminescence; zero percent = DMSO vehicle wells; activation, % at 2 µM;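 active means activation above a set limit, based on mean plus 3 SD of controls, cut at about 140% in these data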
# FLuc act counter: affects firefly luciferase, flagging false hits in luciferase stimulation screens; ATPlite luciferase biochemical, luminescence, 10 min; 0 = ATP-free wells, 1 = DMSO control; activation factor at 10 µM; 200,000 tested, under 10 active; AID 1027;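 active means luciferase activation factor, scaled between plate controls, of at least 2 with compound at 10 µM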
#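 Assay system – cell-free luciferase reagent · Medium – PBS-based ATP solution · Dosing – test compounds dosed from 2 mM stocks in 100% DMSO · Timing – 10 min, room temperature · Technique – light output (luminescence) · Measure – luminescence gain marking luciferase activators · Controls – No-ATP low control, compound-free enzyme-plus-ATP high control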
# NF-kB neuron act: NF-kB expression increase, human neuronal cells; fold change at 12.5 µM; 1.6% of 190,000 active; NF-kB reporter expression; active compounds read high; in the data active means fold change above about 3.3
# C8 TRAIL sens: sensitizes caspase-8 expressing cells to TRAIL; NB7+C8 cells + TRAIL, ATPlite viability luminescence; 1% of 360,000 active; inhibition (viability loss, TRAIL sensitization), % at 10 µM;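 active means compounds causing at least 50% loss of cell viability in the single-dose screen, relative to plate controls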
# The depositor's hits bear a star; · = no result shown. Shown are actives, neighbours in structure and some others; about 2.2% of the full set was active somewhere.
SMILES,FLuc inhib CS,PPC-1+TRAIL kill,APP 5'UTR act,FLuc act counter,NF-kB neuron act,C8 TRAIL sens
NC(=S)n1[nH]c(-c2ccc([N+](=O)[O-])cc2)c(N=Nc2ccc(Cl)cc2)c1=O,3,26,-30,1,0.57,59*
O=C(O)/C=C\C(=O)Nc1ccccc1C#Cc1ccc(Br)cc1,-2,9,158*,1,8*,32
CCN(CC)S(=O)(=O)c1ccc(C(=O)OCC(=O)Nc2ccc(-c3nc4ccc(C)cc4s3)cc2)cc1,33,28,151*,0.7,1.6,75*
CCOc1cc(C(=O)N/N=C/c2cn(-c3ccccc3)nc2-c2cc3ccccc3o2)cc(OCC)c1OCC,·,·,·,·,·,13
Cc1ccc(C)c(OCC(=O)N/N=C/c2ccc(N3CCOCC3)cc2)c1,·,·,·,·,·,-10
CCN(C[C@H]1N[C@@](CC)(C(=O)OC)[C@H]2C(=O)N(C)C(=O)[C@@H]12)C(=O)c1ccc(C(C)(C)C)cc1,·,·,·,·,·,-23
CCOC(=O)c1ccc(NC(=O)c2nc[nH]c2C(=O)NCCCCCNC(=O)OC(C)(C)C)cc1,·,12,·,·,·,52*
CCN(CC(=O)NCc1cccs1)C(=O)c1ccc(S(=O)(=O)Nc2ccccc2C)cc1,·,·,·,·,·,0
CCOc1ccc(N=Cc2c(O)cc(C)oc2=O)cc1,53*,13,7,0.5,1.1,-27
CN(C)c1ccc(C=c2c3cc(O)ccc3n3c2cc(-c2ccccc2)[n+]3C)cc1,·,·,·,·,·,51*
C=CCn1c(SCC(=O)c2[nH]c(C)c(C(=O)OCC)c2C)nc2scc(-c3ccc(OC)cc3)c2c1=O,-2,19,-60,1,1,33
O=C(/C=C/Nc1ccccc1C(F)(F)F)c1ccco1,89*,·,228*,0.1,6.7*,59*
Cc1cc(C=C2C(=O)c3ccccc3C2=O)c(C)n1-c1ccccc1,90*,5,43,0.1,0.32,78*
Cc1ccc(Nc2nc(CSc3nnc(-c4ccc(F)cc4)n3C)cs2)cc1,84*,33,21,0.2,1.1,35
C/C(=N\OC(=O)c1ccc(C)cc1)c1sc(C)nc1C,76*,-16,1,0.2,1.4,13
Cc1ccc(-n2c(C3CC3c3ccc(Cl)cc3)n[nH]c2=S)cc1 (stereo unspecified),-8,-14,2,1.1,1.1,59*
c1ccc(-c2ccc(-c3nc(-c4cccnc4)no3)cc2)cc1,48,2,136*,0.5,5.3*,39
CCCn1c(C)cc(C(=O)CN2C(=O)c3ccccc3S2(=O)=O)c1C,·,·,·,·,·,58*
Cc1coc2c1C(=O)C(=O)c1c-2ccc2c1CCCC2(C)C,11,-3,-8,0.9,1.3,33
O=C(Nc1ccccc1)c1nc[nH]c1C(=O)Nc1ccccc1F,·,·,·,·,·,50*
O=c1[nH]c2cc(F)ccc2c2ccc(F)cc12,·,·,·,·,·,2
Clc1ccccc1Nc1nnc(-c2ccncc2)s1,82*,64*,160*,0.2,4.2*,60*
Cc1cccc(Nc2nc(-c3ccc(F)cc3)cs2)n1,·,·,·,·,·,8
COc1ccc(S(=O)(=O)N2CCC(C)CC2)cc1OC,·,·,·,·,·,19
COCCn1c(C)cc(C(=O)COC(=O)c2ccc(Br)o2)c1C,80*,6,268*,0.2,1.1,1
SMILES,FLuc inhib CS,PPC-1+TRAIL kill,APP 5'UTR act,FLuc act counter,NF-kB neuron act,C8 TRAIL sens
COCc1c(C(=O)Nc2nc(C)cs2)oc2ccccc12,5,0,12,0.9,1.1,-9
COc1ccc(C(=O)c2c(C)c3cc(C)ccc3n2CC(O)CN2CCOCC2)cc1 (stereo unspecified),-1,6,-23,1,0.79,-13
O=C(NC1CCSC1=O)C1CCCCC1 (stereo unspecified),-6,0,-4,1.1,1.3,1
Cc1ccc(/C=N/c2sc3c(c2C#N)CCC3)s1,72*,6,86,0.3,1.2,5
C/C(=N/NC(=O)c1ccoc1C)c1ccc(N2CCOCC2)cc1,4,19,202*,1,1.8,4
CCN1C[C@@H]2[C@@H]3C(=O)N(C)C(=O)[C@@H]3[C@](CC)(C1=O)N2C(=O)c1ccc(C(C)(C)C)cc1,·,·,·,·,·,-1
O=C(O)/C=C\C(=O)Nc1ccccc1C#Cc1ccccc1,-3,-3,73,1,6.8*,5
OC[C@@H](O)[C@@H](O)[C@H](O)[C@H](O)CO,·,·,·,·,·,13
CCCC(=O)Nc1cnc(NC(=O)c2cccc(F)c2)cc1C,30,14,173*,0.7,2.7,1
COc1ccc(-n2cc(C(=O)c3ccccc3O)cn2)cc1,66*,16,236*,0.3,3.9*,50*
CN(C)/C=C/C(=O)c1cnc(-c2ccc(Cl)cc2)s1,53*,7,115,0.5,3.9*,29
Cc1ccc(-c2cc(C(=O)N/N=C/c3ccc([N+](=O)[O-])o3)c3ccccc3n2)o1,·,·,·,·,·,68*
Cc1[nH]nc2nc(SCC(=O)NC3CCCCC3)n(-c3ccc(Br)cc3)c(=N)c12,·,·,·,·,·,31
O=c1c2c(nc3cc(-c4ccc(F)cc4)[nH]n13)CCCC2,68*,43,168*,0.3,3.4*,53*
Cc1ccccc1-c1nc2sc3c(c2c(=O)o1)CCC3,27,2,14,0.7,4*,-4
Cc1cc(/C=C2\Cc3ccccc3C2=O)c(C)n1-c1ccccc1,91*,23,105,0.1,1.2,71*
Cc1cc(-c2ccc(F)cc2)n2ncc(-c3ccccc3)c2n1,·,·,·,·,·,64*
O=C(CSc1ncccc1-c1nc2ccccc2[nH]1)NCc1ccco1,6,2,16,0.9,0.85,3
O=C(NC(=S)Nc1ccc2c(c1)OCCO2)c1cccc(Br)c1,12,8,91,0.9,4.8*,17
CCOCCc1nnc(NC(=O)CCS(=O)(=O)c2ccccc2)s1,·,·,·,·,·,-8
COC(CNC(=O)CN1CCN(Cc2ccccc2F)C1=O)OC,·,·,·,·,·,-34
COc1cccc(NC(=O)COC(=O)CNC(=O)C2CCCCC2)c1,·,·,·,·,·,3
COc1ccc(-c2csc(NC(=O)C3=COCCO3)n2)c(OC)c1,·,·,·,·,·,-1
O=C(CCCCC(=O)NN=Cc1ccc2c(c1)CCC2)NN=Cc1ccc2c(c1)CCC2,·,·,·,·,·,-3
CCOCCCNC(=O)c1cc(=O)n(Cc2cccc(C)c2)c2ccccc12,-5,8,-8,1.1,0.88,-12
Cc1ccsc1C(=O)N1CCCC(C)(C(=O)NS(=O)(=O)C2CC2)C1 (stereo unspecified),·,·,·,·,·,-7
CC(C(=O)Nc1nc(-c2ccc(F)cc2)cs1)N1C(=O)C2CC=CCC2C1=O (stereo unspecified),·,·,·,·,·,-6
Cc1ccc2nc3sc(C(=O)N4CCOCC4)c(N)c3cc2c1,81*,-10,192*,0.2,1.6,-10
Cc1ccc2nc3sc(C(=O)NCc4ccco4)c(N)c3cc2c1,50*,10,179*,0.5,3.7*,21
CSc1cccc(NC(=O)c2ccccn2)c1,51*,19,90,0.5,2.6,·
